Screens (PubChem BioAssay)
CHO parental Ca: counter-screen: ATP calcium response change in parental CHO cells; inhibition, % at 5.6 µM; parental CHO-K1, ATP-induced calcium, Fluo-8 fluorescence; hit rate 0.63% among 330,000;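 active means inhibition above that plate's mean sample inhibition plus 3 SD, cut at about 26% in these data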;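 further: 0% = ATP-challenged DMSO wells and 100% = DMSO wells without ATP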
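Material: Parental CHO cells | Reagent: ATP | Compound dosing: Single nominal dose of 5.6 µM per compound | Detection: Intracellular calcium via Fluo-8 no-wash fluorescent dye | Read-out: % inhibition of ATP-induced calcium mobilization | Benchmarks: Low control ATP plus DMSO, high control DMSO only | Replicates: Singlicate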
OX1R antag-1: OX1R (human) antagonism; hit rate 1.8% among 330,000; inhibition, % at 6.6 µM; OX1R-expressing cells, FRET antagonist read-out; AID 485270; in the data active means inhibition mostly above about 38%, no sharp cut-off; inactive means mostly below about 40%;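 further: 0% = agonist challenge alone and 100% = reference antagonist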
Target sequence (O43613 whole entry, looked up): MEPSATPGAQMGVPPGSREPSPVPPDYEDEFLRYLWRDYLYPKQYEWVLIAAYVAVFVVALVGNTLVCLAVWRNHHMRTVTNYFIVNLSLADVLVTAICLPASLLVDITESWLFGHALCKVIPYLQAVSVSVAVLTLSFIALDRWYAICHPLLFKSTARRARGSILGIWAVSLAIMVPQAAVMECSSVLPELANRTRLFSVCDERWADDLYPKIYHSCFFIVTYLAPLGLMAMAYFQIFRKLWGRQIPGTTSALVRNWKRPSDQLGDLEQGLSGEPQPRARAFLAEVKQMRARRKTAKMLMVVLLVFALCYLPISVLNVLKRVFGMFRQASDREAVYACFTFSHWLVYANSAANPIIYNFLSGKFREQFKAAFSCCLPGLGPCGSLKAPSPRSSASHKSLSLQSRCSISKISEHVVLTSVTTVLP
GPR7 antag: blocks human GPR7 receptor signaling | P48145 | GPR7-expressing cells, fluorescence antagonist assay | inhibition, % at 4.4 µM | hit rate 1.1% among 290,000 | AID 1861; in the data active means inhibition above about 16%, passing the limit was not always enough;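 further: cells stimulated with the agonist NPW; 0% = agonist with vehicle and 100% = vehicle without agonist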
Target sequence (P48145 whole entry, looked up): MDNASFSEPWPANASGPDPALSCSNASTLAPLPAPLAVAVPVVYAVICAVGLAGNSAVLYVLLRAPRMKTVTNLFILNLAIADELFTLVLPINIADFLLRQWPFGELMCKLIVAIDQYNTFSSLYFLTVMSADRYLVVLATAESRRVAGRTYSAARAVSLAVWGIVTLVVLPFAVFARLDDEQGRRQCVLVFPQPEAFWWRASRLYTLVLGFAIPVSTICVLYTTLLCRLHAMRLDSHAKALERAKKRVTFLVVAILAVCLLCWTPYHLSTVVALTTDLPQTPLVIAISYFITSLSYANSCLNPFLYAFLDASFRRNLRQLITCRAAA
TAAR1 ag: human TAAR1 agonism; CHO RD-HGA16 TAAR1, Fluo-8 calcium fluorescence; vehicle wells 0%, saturating PEA agonist 100%; activation, % at 3 µM; hit rate 0.99% among 360,000;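 active means activation above the mean activation of all test compounds in the run plus 3 SD, cut at about 38% in these data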
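Test system: RD-HGA16 (CHO) cells co-expressing Gα16 and hTAAR1 | Doses: Single dose, 3 µM | Schedule: 17-24 h seeding, 75 min 37 °C dye, 30 min RT | Evaluation: % activation from peak over basal fluorescence ratio, DMSO-to-PEA scaled | Technique: Kinetic Fluo-8 calcium fluorescence | Benchmarks: Low control DMSO, high control PEA (EC100)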
TAAR1 antag: human TAAR1 antagonism; inhibition, % at 3 µM; hit rate 1.5% among 360,000; CHO RD-HGA16 TAAR1, Fluo-8 calcium fluorescence, antagonist; AID 624466;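 active means inhibition above a per-plate cutoff, the mean inhibition of test compounds on that plate plus 3 SD, cut at about 49% in these data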;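 further: 0% = DMSO plus EC80 beta-PEA response and 100% = DMSO alone without agonist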
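Test system: CHO RD-HGA16 cells bearing hTAAR1 | Reagent: β-PEA, EC80 | Compound dosing: 3 µM, single point | Schedule: Dye loading 75 min at 37 °C, then 30 min room temperature | Signal: Calcium fluorescence with Fluo-8 | Evaluation: Percent inhibition of PEA-evoked calcium signal, max/basal emission ratio | Control set: DMSO-only wells and EC80 β-PEA-stimulated wells | Repeats: Singlicate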
OX1R antag-2: human HCRTR1 antagonism; CHO/OX1R cells, Fluo-8 calcium fluorescence, orexin A; inhibition, % at 5 µM; hit rate 0.43% among 330,000;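 active means inhibition above its plate's threshold, mean inhibition of all tested compounds on the plate plus 3 SD, cut at about 37% in these data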;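 further: 0% = orexin A challenge wells and 100% = SB-334867-A antagonist wells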
TAAR1 nonsel count: nonselective antagonist in TAAR1 antagonist counter-screen. hit rate 77% among 2,400. counterscreen cell line, calcium fluorescence, antagonist mode. shares compounds with TAAR1 antag. AID 651780. inhibition, % at 3 µM; in the data active means inhibition above about 22%;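 further: CHO-Ga16 host cells stimulated with ATP at an EC80 level; 0% = agonist EC80 plus vehicle and 100% = vehicle without agonist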
TAAR1 antag conf: human TAAR1 antagonism, confirmed. hit rate 40% among 2,400. AID 651785. shares compounds with TAAR1 antag. inhibition, % at 3 µM. TAAR1-expressing cells, fluorescence antagonist read-out; in the data active means inhibition above about 49%;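 further: CHO-Ga16 host cells challenged with agonist PEA near its EC80; 0% = agonist at EC80 plus vehicle and 100% = vehicle with no agonist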
Ga16 ag counter: counter-screen for TAAR1 antagonists: nonselective Ga16 agonists | activation, % at 3 µM | hit rate 18% among 2,400 | Ga16-expressing cells, calcium fluorescence, agonist counterscreen | shares compounds with TAAR1 antag; in the data active means activation above about 12%;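 further: 0% = vehicle wells and 100% = saturating stimulus response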
TAAR1 ag counter: activates human TAAR1 in antagonist counter-screen; shares compounds with TAAR1 antag; hTAAR1 cell line, fluorescence activation, agonist mode; activation, % at 3 µM; hit rate 2% among 2,400; AID 651955; in the data active means activation above about 37%;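 further: CHO cells stably expressing TAAR1 with calcium dye readout; 0% = DMSO vehicle and 100% = full agonist response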
* hit, by the source's call; · = no result shown. Rows were chosen to be rich in hits. Some 4.5% of all compounds tested hit in one or more screens of this group.

SMILES	CHO parental Ca	OX1R antag-1	GPR7 antag	TAAR1 ag	TAAR1 antag	OX1R antag-2	TAAR1 nonsel count	TAAR1 antag conf	Ga16 ag counter	TAAR1 ag counter
O=C(NCC1CCCO1)C(c1ccc(F)cc1)N(C(=O)Cn1nnc(-c2ccc(F)cc2)n1)c1cccc(O)c1 (stereo not drawn)	-22	12	-8	16	83*	-30	36*	55*	11	13
COCCN(C(=O)Cc1cccs1)C(C(=O)NCc1ccc(OC)cc1)c1ccc(C(C)C)cc1 (stereo not drawn)	14	11	0	15	64*	20	29*	54*	10	13
CC1=NN(c2ccccc2)C(c2ccco2)C1 (stereo not drawn)	·	·	·	0	-3	·	·	·	·	·
COc1ccc(C2=NOC(C(=O)N3CCN(c4ccccc4OC)CC3)C2)cc1 (stereo not drawn)	-16	-3	-8	10	51*	-35	21	23	8	8
CS(=O)(=O)Nc1ccccc1-c1cccc2nccn12	·	·	·	1	4	·	·	·	·	·
CCc1nc2c(OCc3cc(Cl)cc(Cl)c3)cccn2c1N(C)C(=O)c1ccc(OC)cc1	·	·	·	6	-33	·	·	·	·	·
COC(=O)CC(CP(=O)(O)CN(C)C=O)C(=O)OC (stereo not drawn)	-3	5	-10	13	-2	1	·	·	·	·
COc1ccc(OCCN2C(=O)c3cccc(N)c3C2=O)cc1	-9	18	4	2	-18	-10	·	·	·	·
O=C(CN1C(=O)NC(c2ccccc2)(c2ccccc2)C1=O)NCCNCCO	-2	31	-12	1	-29	-13	·	·	·	·
NC(=O)c1nsc(C(=O)N(c2ccccc2F)C(C(=O)NCc2ccc(F)cc2)c2ccc(O)cc2)c1N (stereo not drawn)	-10	48	-10	14	77*	-2	34*	48	10	19
Cc1ccc2[nH]c(O)c(N=NC(=O)c3ccc(NS(=O)(=O)c4cccs4)cc3)c2c1	-4	19	-6	0	10	-7	·	·	·	·
O=C(CCc1nc2ccccc2c(=O)[nH]1)Nc1nnc(SCc2ccc(F)cc2)s1	-12	12	·	0	-2	-2	·	·	·	·
CC(C)(C)c1cccc(N/C(=C\C(=O)c2ccccc2)c2ccccc2)c1	·	·	·	0	-18	·	·	·	·	·
Cc1c(Cl)cccc1NC(=O)CSc1ncnc2c1cnn2CCc1ccccc1	-8	19	-5	3	-31	-11	·	·	·	·
O=C(O)C1CCCN1C(=O)c1cccc(Cl)c1 (stereo not drawn)	·	·	·	2	-21	·	·	·	·	·
O=C(CSc1nc(-c2cccs2)cc(C(F)(F)F)n1)NCc1ccco1	-8	19	-1	5	-15	-35	·	·	·	·
COc1ccc(OC)c(N/C(C)=C/C(=O)c2ccncc2)c1	-17	16	-2	0	-27	-40	·	·	·	·
COc1cccc(C2/C(=C(\O)c3ccc4c(c3)OCCO4)C(=O)C(=O)N2CCCN(C)C)c1OC (stereo not drawn)	·	·	-5	·	·	·	·	·	·	·
C=CCN(C(=O)C1CC(=O)N(C2CCCC2)C1)c1nc(-c2ccc(S(C)(=O)=O)cc2)cs1 (stereo not drawn)	1	14	·	33	78*	-9	38*	65*	18*	30
CC(=O)Nc1ccc(OS(=O)(=O)c2ccccc2C)cc1	-7	2	-7	1	8	-21	·	·	·	·
CCOC(=O)C1=C(COC(=O)Cc2ccc(Cl)cc2)NC(=O)NC1C (stereo not drawn)	-15	10	·	17	60*	-26	25*	42	8	5
CCOC(=O)C1=C(COC(=O)/C=C/c2cccc(Br)c2)NC(=O)NC1C (stereo not drawn)	-26	8	·	24	59*	13	10	37	10	11
Cc1nc2ccccc2c2c(N)c3ccccc3n12	3	10	0	10	56*	-17	22*	33	7	7
COc1ccc(-c2cc(NC(=O)Cc3c[nH]c4ccccc34)ccc2Nc2cccnc2)cc1F	·	·	·	20	90*	·	39*	65*	10	12
CC1(C)OC(=O)C2=C(C[C@@H](C3CCCCC3)O[C@H]2c2ccc(Cl)cc2)O1	·	·	·	5	50*	·	4	13	7	14
SMILES	CHO parental Ca	OX1R antag-1	GPR7 antag	TAAR1 ag	TAAR1 antag	OX1R antag-2	TAAR1 nonsel count	TAAR1 antag conf	Ga16 ag counter	TAAR1 ag counter
COC(=O)CNC(c1ccccc1)c1cc(C)ccc1NC(=O)c1cccc(Cl)c1 (stereo not drawn)	-25	16	24*	0	67*	-32	23*	47	3	9
CC(C)CCC(O)(CCC(C)C)C(=O)NNc1ccccc1	-25	11	4	3	-20	-26	·	·	·	·
Nc1ccc2ccc(O)cc2c1	·	·	·	0	6	·	·	·	·	·
CCOC(=O)C1=C(COC(=O)/C=C/c2cccc([N+](=O)[O-])c2)NC(=O)NC1C (stereo not drawn)	-11	21	·	24	58*	-21	21	56*	15*	20
COc1ccc(CCn2c(C)cc(C(=O)CSc3nnnn3-c3ccccc3)c2C)cc1OC	-23	4	-4	8	50*	-10	18	36	12*	6
CC(C)c1ccc(S(=O)(=O)N2CCC(C(=O)N3CCC3)CC2)cc1	-16	8	·	1	10	-15	·	·	·	·
CCCCNc1c(-c2ccc(SC3CCCCC3)c(OC)c2)nc2ccc(C)cn12	25	14	·	2	74*	21	36*	36	0	0
Cc1cc(O)cc(=O)n1-c1cccc(C(F)(F)F)c1	·	·	·	7	-24	·	·	·	·	·
Cc1ccc(C)c(N2CCN(C(=O)CCc3nc(-c4ccccc4Cl)no3)CC2)c1	-23	23	·	3	59*	-15	26*	35	5	4
COc1cc(OC)c(-c2nnc3n(CCc4ccccc4)c(=O)c4ccccc4n23)cc1OC	-7	-2	-11	18	68*	-25	26*	35	7	9
